Laboratory results published in ChEMBL document CHEMBL1833815, “Novel inhibitors of NRH:quinone oxidoreductase 2 (NQO2): crystal structures, biochemical activity, and intracellular effects of imidazoacridin-6-ones” (J Med Chem, 2011).
Active and inactive are the calls of the source. The calls are words filed in the database; no cut-off is given here.

How the values were obtained:
HCT-116 [1] = experiment: Cytotoxicity against human HCT116 cells after 24 hrs by MTT assay; format: cell-based; conditions: HCT-116, 24 h
In short: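 HCT116 cells in RPMI-1640 with 10% FCS and 2 mM glutamine, seeded at 2.5 × 10³ per well and attached overnight. Exposed to compound for 24 h, then drug replaced with fresh medium, growth to 96 h total. MTT 1.5 mM final for 4 h, formazan in DMSO, A540. IC50 = concentration giving 50% OD reduction versus vehicle; ≥3 separate experiments.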

HCT-116 [2] = experiment: Cytotoxicity against human HCT116 cells after 96 hrs by MTT assay; format: cell-based; conditions: HCT-116, 96 h
In short: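 HCT116 cells in RPMI-1640 with 10% FCS and 2 mM glutamine, seeded at 2.5 × 10³ per well, left overnight, then exposed continuously for 96 h in full medium. Viability by MTT (1.5 mM final, 4 h, DMSO solubilization, A540). IC50 = concentration reducing OD by 50% relative to vehicle controls; repeated on at least three occasions.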

[3] = biological target: T1, Ribosyldihydronicotinamide dehydrogenase [quinone] (Homo sapiens, UniProt P16083); experiment: Inhibition of human recombinant NQO2 assessed as reduction of DCPIP by spectrophotometry
T1 sequence (P16083 whole entry): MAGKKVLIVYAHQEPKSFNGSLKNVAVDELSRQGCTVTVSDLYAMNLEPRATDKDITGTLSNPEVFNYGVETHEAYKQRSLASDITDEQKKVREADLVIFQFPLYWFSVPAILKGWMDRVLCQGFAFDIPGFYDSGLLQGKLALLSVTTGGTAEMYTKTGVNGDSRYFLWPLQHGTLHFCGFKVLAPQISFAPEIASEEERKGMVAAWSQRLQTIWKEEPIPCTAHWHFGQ
In short: (§1)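 Recombinant human NQO2 (His-tag/size-exclusion purified from E. coli BL21) diluted to give about 0.1 A/min. Assay in 50 mM phosphate pH 7.4 with 40 μM DCPIP, 200 μM NRH, and inhibitor in DMSO (1.0% v/v final), with or without 2 μM BSA, at 37 °C. DCPIP reduction followed at 600 nm. IC50 = 50% reduction of initial rate by nonlinear fit; triplicates, three experiments.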

[4] = biological target: T2, Ribosyldihydronicotinamide dehydrogenase [quinone] (Homo sapiens) (UniProt P16083); experiment: Ratio of IC50 for human recombinant NQO2 in the presence of BSA to IC50 for human recombinant NQO2 in the absence of BSA; in short: as §1
T2 sequence (whole entry): T1 sequence (P16083 whole entry)

Nucleic Acid = experiment: Binding affinity to calf thymus DNA assessed as increase in melting temperature at 10 uM; format: nucleic-acid assay; conditions: Bos taurus
In short: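 Calf thymus DNA (20 μg/mL) with 10 μM compound in low-salt phosphate buffer (7.5 mM NaH₂PO₄, 1 mM EDTA, pH 7.0). Cuvettes heated from 37 to 98 °C with A260 read at every degree. Tm taken from at least three independent determinations; 10 μM adriamycin served as positive control.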

[5] = Drug uptake in nucleus of human MDA468 cells assessed as subcellular localization at 5 uM after 3 hrs by phalloidin-based fluorescent imaging; format: ADME, cell-based; conditions: mda-mb-468, 3 h
In short: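 MDA-MB-468 cells grown on coverslips to about 70% confluency, exposed 3 h, fixed in 3.6% formaldehyde plus 0.2% glutaraldehyde, permeabilised with 0.1% Triton X-100, blocked in 10% BSA, stained with Alexa Fluor 568 phalloidin (1:1000) for actin. Imaged by fluorescence microscopy; compound excited at 340 nm, emission 520 nm; phalloidin read at 568 nm.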

[6] = biological target: T1, Ribosyldihydronicotinamide dehydrogenase [quinone]; experiment: Inhibition of human recombinant NQO2 assessed as reduction of DCPIP by spectrophotometry in the presence of 2 uM BSA
In short: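 Recombinant human NQO2 (His-tag/size-exclusion purified, expressed in BL21 codon+ cells) in 50 mM phosphate pH 7.4 with 40 μM DCPIP and 200 μM NRH, 2 μM BSA present, inhibitor in DMSO (1.0% v/v final), 37 °C. DCPIP reduction followed at 600 nm; IC50 = 50% drop in initial rate by nonlinear fit; triplicates, three experiments.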

[7] = Drug uptake in nucleus of human MDA468 cells assessed as subcellular localization at 25 uM after 3 hrs by phalloidin-based fluorescent imaging; format: ADME, cell-based; conditions: mda-mb-468, 3 h
In short: (§2)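 MDA-MB-468 cells on coverslips at about 70% confluence treated 3 h. Fixed in 3.6% formaldehyde plus 0.2% glutaraldehyde, permeabilized with 0.1% Triton X-100, blocked in 10% BSA. Counterstained with Alexa Fluor 568 phalloidin (1:1000) to show actin architecture. Compound fluorescence imaged at excitation 340 nm, emission 520 nm; phalloidin visualized at 568 nm.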

[8] = Drug uptake in cytoplasm of human MDA468 cells at 25 uM after 3 hrs by phalloidin-based fluorescence imaging; format: ADME, cell-based; conditions: mda-mb-468, 3 h; in short: as §2
[9] = biological target: T2, Ribosyldihydronicotinamide dehydrogenase [quinone] (Homo sapiens); experiment: Inhibition of NQO2-mediated activation of CB1954 in human MDA468 cells at 100 uM after 3 hrs in the presence of 100 uM […]; format: cell-based; conditions: MDA-MB-468
In short: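 MDA468 cells exposed 3 h to inhibitor together with CB1954 (10 μM in figure; varying concentrations per methods) plus 100 μM NRH cofactor. Cells then washed with PBS, refed with fresh medium, and incubated to 96 h total. Viability measured by MTT assay; protection from CB1954 toxicity serves as a readout of cellular NQO2 inhibition.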

| Compound | IC50 [3] [µM] | Ratio IC50 [4] | Tm (Nucleic Acid) [°C] | Drug uptake [7] | Drug uptake [8] | inhibition [9] | IC50 (HCT-116 [1]) [µM] | IC50 (HCT-116 [2]) [µM] | Drug uptake [5] | IC50 [6] [µM] |
| --- | --- | --- | --- | --- | --- | --- | --- | --- | --- | --- |
| COc1ccc2c(c1)c(=O)c1c(NCCN(C)C)ccc3ncn2c31 | 0.059 | 54 | 88.6 | – | – | – | 2.1 | 0.51 | Active | 3.2 |
| COc1cccc2c1C(=O)c1c(O)c3c(c(O)c1C2=O)C[C@@](O)(C(=O)CO)C[C@@H]3O[C@H]1C[C@H](N)[C@H](O)[C@H](C)O1 | – | – | 90.8 | – | – | – | – | – | – | – |
| CN(C)CCNc1ccc2ncn3c4ccc(F)cc4c(=O)c1c23 | 0.097 | – | – | – | – | – | 2.9 | 0.66 | – | – |
| C[N+](C)([O-])CCNc1ccc2ncn3c4ccc(F)cc4c(=O)c1c23 | 0.205 | – | – | – | – | – | 40.3 | 17.3 | – | – |
| CCN(CC)CCNc1ccc2ncn3c4ccc(O)cc4c(=O)c1c23 [C-1311] | 0.126 | – | – | – | – | – | 4.16 | 1.14 | – | – |
| C[N+](C)([O-])CCNc1ccc2ncn3c4ccccc4c(=O)c1c23 | 0.096 | 6.5 | – | – | – | – | 41 | 12.1 | – | – |
| Cc1nc2ccc(NCCN(C)C)c3c(=O)c4ccccc4n1c23 | 0.09 | – | – | – | – | – | 1.94 | 0.5 | – | – |
| CN(C)CCNc1ccc2ncn3c4ccccc4c(=O)c1c23 | 0.115 | 38 | – | – | – | – | 2.53 | 0.6 | – | – |
| Cc1nc2ccc(NCC[N+](C)(C)[O-])c3c(=O)c4cc(F)ccc4n1c23 | 0.097 | – | – | – | – | – | 31 | 9.2 | – | – |

Further compounds by falling IC50 [3], results first:

| IC50 [3] [µM] | Ratio IC50 [4] | Tm (Nucleic Acid) [°C] | Drug uptake [7] | Drug uptake [8] | inhibition [9] | Compound | IC50 (HCT-116 [1]) [µM] | IC50 (HCT-116 [2]) [µM] | Drug uptake [5] | IC50 [6] [µM] |
| --- | --- | --- | --- | --- | --- | --- | --- | --- | --- | --- |
| 0.09 | – | – | – | – | – | Cc1nc2ccc(NCCN(C)C)c3c(=O)c4cc(O)ccc4n1c23 | 3.01 | 0.95 | – | – |
| 0.083 | – | – | – | – | – | Cc1nc2ccc(NCCN(C)C)c3c(=O)c4cc(F)ccc4n1c23 | 2.11 | 0.51 | – | – |
| 0.083 | – | – | – | – | – | CN(C)CCNc1ccc2ncn3c4ccc(O)cc4c(=O)c1c23 | 1.61 | 0.37 | – | – |
| 0.074 | – | – | – | – | – | Cc1nc2ccc(NCCN(C)C)c3c(=O)c4cc(Br)ccc4n1c23 | 1.91 | 0.44 | – | – |
| 0.073 | – | – | – | – | – | COc1ccc2c(c1)c(=O)c1c(NCC[N+](C)(C)[O-])ccc3nc(C)n2c31 | 58.2 | 11.4 | – | – |
| 0.056 | – | – | – | – | – | Cc1nc2ccc(NCC[N+](C)(C)[O-])c3c(=O)c4ccccc4n1c23 | 34.9 | 16.1 | – | – |
| 0.054 | – | – | – | – | – | CCN(CC)CCNc1ccc2nc(C)n3c4ccc(O)cc4c(=O)c1c23 | 5.46 | 0.93 | – | – |
| 0.047 | – | – | – | – | – | Cc1nc2ccc(NCC[N+](C)(C)[O-])c3c(=O)c4cc(Br)ccc4n1c23 | 49 | 10.6 | – | – |
| 0.046 | – | – | – | – | – | COc1ccc2c(c1)c(=O)c1c(NCCN(C)C)ccc3nc(C)n2c31 | 1.86 | 0.46 | – | – |
| 0.042 | – | – | – | – | – | C[N+](C)([O-])CCNc1ccc2ncn3c4ccc(O)cc4c(=O)c1c23 | 38.7 | 19.7 | – | – |
| 0.014 | 7 | 85 | Not Active | Active | Active | COc1ccc2c(c1)c(=O)c1c(NCC[N+](C)(C)[O-])ccc3ncn2c31 | 40.3 | 12.8 | – | 0.098 |
